5 molecules from ChEMBL document CHEMBL5046219, “Optimization of N-Phenylpropenoyl-l-amino Acids as Potent and Selective Inducible Nitric Oxide Synthase Inhibitors for Parkinson's Disease” (J Med Chem, 2021) can be followed below.

In general, IC50 refers to the midpoint of a concentration-inhibition curve. For orientation: AUC(0-inf) means the area under the concentration-time curve extrapolated to infinity. Low values mean low exposure, high ones high exposure. A word on the Cmax: it is the highest concentration seen after dosing. As a reminder, the half-life is the time needed for the level to fall by half in the phase considered. Read a low half-life as fast loss.

The structures appear in SMILES notation. Active and inactive are the calls of the source.

Series [1] in a line: Effective permeability of compound in PBS buffer at pH 7.4 at 200 uM incubated for 17 hrs by PAMPA-BBB assay. Format: ADME. The conditions noted are these: read-out: Peff. The procedure, abridged: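 PAMPA-BBB: the donor filter was coated with porcine brain lipid (20 mg/mL in dodecane). Compound was loaded at 200 μM in 10 mM PBS pH 7.4, with PBS as acceptor. Plates were incubated 17 h at 25 °C in saturated humidity with 100 rpm orbital shaking. Donor and acceptor concentrations were read by UV and Pe was calculated from the flux equation. Values are the mean of triplicates with SD.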

For another series, the species on record is Homo sapiens. Nature of the series: Selectivity ratio of IC50 for human eNOS to IC50 for human iNOS. The procedure, abridged:
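Human iNOS, eNOS or nNOS was incubated 1 h at 37 °C in 50 mM HEPES with 10 nM [3H]arginine and [14C]citrulline internal standard. Cofactors were NADP⁺, G6P, G6P dehydrogenase, MgCl2, FAD, FMN and BH4. eNOS and nNOS reactions also contained 25 nM calmodulin, 0.5 mM CaCl2 and 3.5 mM glutathione. Reactions were stopped with MES and passed through cation exchange resin, and [3H]citrulline was counted. Background was set with 10 μM AMT. IC50 values came from eight concentrations (0.01–10 μM), in three repeated experiments.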

Another series addresses Nitric oxide synthase 1 (Homo sapiens, UniProt P29475). Put plainly: Inhibition of human nNOS assessed as reduction in L-[3H]-citrulline level using L-[3H]-arginine as substrate incubated for 1 hr.
In another series the test system is BV-2. Put plainly: Anti-neuroinflammation in mouse BV-2 cells assessed as inhibition of LPS-induced NO production at 1 uM preincubated for 6 hrs followed by LPS addition measured after 24 hrs by Griess reagent based assay. Format: functional. The procedure, abridged:
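BV-2 murine microglia were grown in DMEM with 10% FBS at 37 °C and 5% CO2, then seeded at 5 × 10³ cells/well. After 24 h, compound was added at 1 μM. LPS (500 ng/mL) followed 6 h later. After a further 24 h, medium was collected and NO was read at 540 nm with a colorimetric NO detection kit.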
Background: The Griess reaction detects nitrite, a stable product of nitric oxide.

Series [2] addresses Nitric oxide sythases; iNOS & nNOS (Homo sapiens) (UniProt P29475+P35228). Nature of the series: Selectivity ratio of IC50 for human nNOS to IC50 for human iNOS. Type of series: protein assay. The procedure, abridged: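 Human nNOS and human iNOS each converting [³H]arginine (10 nM) to [³H]citrulline, with [¹⁴C]citrulline (80−120 nM) as internal standard, in 50 mM HEPES at 37 °C for 1 h. Cofactors were NADP⁺, G6P/G6PDH, MgCl₂, FAD, FMN and BH₄; nNOS also had calmodulin, CaCl₂ and glutathione. Eight concentrations (0.01−10 μM). Stopped with MES, passed over cation-exchange resin, filtrate counted. Background set with 10 μM AMT. Each IC50 from a curve, repeated three times.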

The target of series [3] is Nitric oxide synthase, inducible (Homo sapiens, UniProt P35228). Put plainly: Inhibition of human iNOS assessed as reduction in L-[3H]-citrulline level using L-[3H]-arginine as substrate incubated for 1 hr.
The next series addresses T1, Nitric oxide synthase 3 (Homo sapiens, UniProt P29474).
T1 sequence (P29474 whole entry): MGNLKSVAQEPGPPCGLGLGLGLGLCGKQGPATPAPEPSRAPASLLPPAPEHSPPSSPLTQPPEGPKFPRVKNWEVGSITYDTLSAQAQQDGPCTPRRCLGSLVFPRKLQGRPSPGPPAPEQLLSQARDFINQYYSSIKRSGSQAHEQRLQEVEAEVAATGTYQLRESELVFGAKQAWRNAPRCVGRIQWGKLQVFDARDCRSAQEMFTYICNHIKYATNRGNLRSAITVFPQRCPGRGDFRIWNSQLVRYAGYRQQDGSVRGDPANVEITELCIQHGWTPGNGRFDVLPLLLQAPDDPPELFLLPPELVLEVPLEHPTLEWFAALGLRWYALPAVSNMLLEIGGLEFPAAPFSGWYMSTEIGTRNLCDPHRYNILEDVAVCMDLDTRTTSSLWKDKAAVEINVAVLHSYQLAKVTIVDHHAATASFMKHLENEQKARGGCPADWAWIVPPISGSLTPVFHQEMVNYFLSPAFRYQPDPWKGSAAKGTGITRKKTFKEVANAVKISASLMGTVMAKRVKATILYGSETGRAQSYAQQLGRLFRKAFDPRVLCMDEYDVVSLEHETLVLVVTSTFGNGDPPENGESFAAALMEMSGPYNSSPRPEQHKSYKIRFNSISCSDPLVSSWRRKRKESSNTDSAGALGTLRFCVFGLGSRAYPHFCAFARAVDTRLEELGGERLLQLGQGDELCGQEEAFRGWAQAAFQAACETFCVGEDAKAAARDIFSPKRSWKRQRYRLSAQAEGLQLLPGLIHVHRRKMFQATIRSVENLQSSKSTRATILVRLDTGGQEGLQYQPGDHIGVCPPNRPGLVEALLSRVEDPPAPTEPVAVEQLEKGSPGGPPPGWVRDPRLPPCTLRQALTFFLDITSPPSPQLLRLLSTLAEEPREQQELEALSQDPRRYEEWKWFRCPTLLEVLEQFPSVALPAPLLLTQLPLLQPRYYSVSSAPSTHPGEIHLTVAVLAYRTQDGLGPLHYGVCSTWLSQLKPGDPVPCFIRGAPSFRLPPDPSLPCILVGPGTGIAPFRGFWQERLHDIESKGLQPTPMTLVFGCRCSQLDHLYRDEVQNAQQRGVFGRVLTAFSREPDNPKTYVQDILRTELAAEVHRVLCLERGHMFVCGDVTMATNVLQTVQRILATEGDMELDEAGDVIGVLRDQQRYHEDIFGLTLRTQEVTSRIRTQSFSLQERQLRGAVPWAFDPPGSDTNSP
Put plainly: Inhibition of human eNOS assessed as reduction in L-[3H]-citrulline level using L-[3H]-arginine as substrate incubated for 1 hr.

A short description of series [4]: AUC (0 to infinity) in Balb/c mouse blood at 30 mg/kg, po administered as single dose measured upto 24 hrs by LC-MS analysis. Format: ADME, organism-based. More on the design: route oral, dose 30 mg/kg, time <=24. A digest of the protocol: (§1)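 Male BALB/c mice were fasted 16 h and then given a single intragastric dose of 30 mg/kg. Blood and brain were collected after decapitation at 5, 10, 15 and 30 min and at 1, 2, 6, 8, 12 and 24 h. Plasma was obtained by centrifugation and brains were homogenized in saline. Samples underwent methanol protein precipitation and single-quadrupole LC-MS on a C18 column at 30 °C, using isocratic 40% acetonitrile with 0.1% formic acid.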

Series [5] is described as follows: Cmax in Balb/c mouse brain at 30 mg/kg, po administered as single dose measured upto 24 hrs by LC-MS analysis. Type of series: ADME, organism-based. More on the design: route oral, dose 30 mg/kg, time <=24. A digest of the protocol:
as §1

Series [6] is described as follows: Half life in Balb/c mouse brain at 30 mg/kg, po administered as single dose measured upto 24 hrs by LC-MS analysis. Format: ADME, organism-based. The procedure, abridged: as §1
The nature of series [7]: Cmax in Balb/c mouse blood at 30 mg/kg, po administered as single dose measured upto 24 hrs by LC-MS analysis. Format: ADME, organism-based. Details: route oral, dose 30 mg/kg, time <=24. A digest of the protocol:
as §1

Series [8] in a line: Half life in Balb/c mouse blood at 30 mg/kg, po administered as single dose measured upto 24 hrs by LC-MS analysis. Type of series: ADME, organism-based. The procedure, abridged:
as §1

Series [9] in a line: AUC (0 to infinity) in Balb/c mouse brain at 30 mg/kg, po administered as single dose measured upto 24 hrs by LC-MS analysis. Type of series: ADME, organism-based. Details: route oral, dose 30 mg/kg, time <=24. A digest of the protocol:
as §1

Nitric oxide synthase, inducible, sequence (P35228 whole entry): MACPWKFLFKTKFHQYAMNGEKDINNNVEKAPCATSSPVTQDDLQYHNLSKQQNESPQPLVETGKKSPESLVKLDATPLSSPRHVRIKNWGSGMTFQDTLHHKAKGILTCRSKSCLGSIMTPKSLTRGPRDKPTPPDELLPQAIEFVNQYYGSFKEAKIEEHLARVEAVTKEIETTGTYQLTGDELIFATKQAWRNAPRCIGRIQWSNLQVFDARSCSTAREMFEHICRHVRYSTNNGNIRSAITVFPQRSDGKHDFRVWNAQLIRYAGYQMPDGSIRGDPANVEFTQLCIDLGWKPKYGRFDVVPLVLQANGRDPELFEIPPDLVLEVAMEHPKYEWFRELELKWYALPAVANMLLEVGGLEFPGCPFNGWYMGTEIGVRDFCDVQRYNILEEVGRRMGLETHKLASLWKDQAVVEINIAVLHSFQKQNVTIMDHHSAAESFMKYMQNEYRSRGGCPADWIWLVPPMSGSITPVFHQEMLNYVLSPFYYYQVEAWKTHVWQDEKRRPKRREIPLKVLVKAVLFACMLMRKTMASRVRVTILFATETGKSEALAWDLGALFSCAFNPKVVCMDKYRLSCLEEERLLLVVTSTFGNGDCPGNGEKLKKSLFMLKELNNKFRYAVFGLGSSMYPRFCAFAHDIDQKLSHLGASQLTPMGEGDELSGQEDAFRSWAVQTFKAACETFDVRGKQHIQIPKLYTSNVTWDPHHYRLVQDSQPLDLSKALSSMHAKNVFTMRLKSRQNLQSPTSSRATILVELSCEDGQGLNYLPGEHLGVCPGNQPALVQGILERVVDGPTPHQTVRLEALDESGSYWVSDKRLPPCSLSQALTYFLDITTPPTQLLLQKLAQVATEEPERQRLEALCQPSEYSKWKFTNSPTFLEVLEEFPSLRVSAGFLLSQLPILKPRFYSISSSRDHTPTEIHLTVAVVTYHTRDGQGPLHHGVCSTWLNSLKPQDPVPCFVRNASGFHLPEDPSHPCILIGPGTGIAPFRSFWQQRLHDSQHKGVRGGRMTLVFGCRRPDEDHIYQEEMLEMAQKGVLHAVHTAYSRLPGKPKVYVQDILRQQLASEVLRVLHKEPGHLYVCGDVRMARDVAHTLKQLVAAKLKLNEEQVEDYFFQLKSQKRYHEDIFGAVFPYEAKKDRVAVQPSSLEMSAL
Nitric oxide sythases; iNOS & nNOS (Homo sapiens), sequence (P29475 whole entry, looked up): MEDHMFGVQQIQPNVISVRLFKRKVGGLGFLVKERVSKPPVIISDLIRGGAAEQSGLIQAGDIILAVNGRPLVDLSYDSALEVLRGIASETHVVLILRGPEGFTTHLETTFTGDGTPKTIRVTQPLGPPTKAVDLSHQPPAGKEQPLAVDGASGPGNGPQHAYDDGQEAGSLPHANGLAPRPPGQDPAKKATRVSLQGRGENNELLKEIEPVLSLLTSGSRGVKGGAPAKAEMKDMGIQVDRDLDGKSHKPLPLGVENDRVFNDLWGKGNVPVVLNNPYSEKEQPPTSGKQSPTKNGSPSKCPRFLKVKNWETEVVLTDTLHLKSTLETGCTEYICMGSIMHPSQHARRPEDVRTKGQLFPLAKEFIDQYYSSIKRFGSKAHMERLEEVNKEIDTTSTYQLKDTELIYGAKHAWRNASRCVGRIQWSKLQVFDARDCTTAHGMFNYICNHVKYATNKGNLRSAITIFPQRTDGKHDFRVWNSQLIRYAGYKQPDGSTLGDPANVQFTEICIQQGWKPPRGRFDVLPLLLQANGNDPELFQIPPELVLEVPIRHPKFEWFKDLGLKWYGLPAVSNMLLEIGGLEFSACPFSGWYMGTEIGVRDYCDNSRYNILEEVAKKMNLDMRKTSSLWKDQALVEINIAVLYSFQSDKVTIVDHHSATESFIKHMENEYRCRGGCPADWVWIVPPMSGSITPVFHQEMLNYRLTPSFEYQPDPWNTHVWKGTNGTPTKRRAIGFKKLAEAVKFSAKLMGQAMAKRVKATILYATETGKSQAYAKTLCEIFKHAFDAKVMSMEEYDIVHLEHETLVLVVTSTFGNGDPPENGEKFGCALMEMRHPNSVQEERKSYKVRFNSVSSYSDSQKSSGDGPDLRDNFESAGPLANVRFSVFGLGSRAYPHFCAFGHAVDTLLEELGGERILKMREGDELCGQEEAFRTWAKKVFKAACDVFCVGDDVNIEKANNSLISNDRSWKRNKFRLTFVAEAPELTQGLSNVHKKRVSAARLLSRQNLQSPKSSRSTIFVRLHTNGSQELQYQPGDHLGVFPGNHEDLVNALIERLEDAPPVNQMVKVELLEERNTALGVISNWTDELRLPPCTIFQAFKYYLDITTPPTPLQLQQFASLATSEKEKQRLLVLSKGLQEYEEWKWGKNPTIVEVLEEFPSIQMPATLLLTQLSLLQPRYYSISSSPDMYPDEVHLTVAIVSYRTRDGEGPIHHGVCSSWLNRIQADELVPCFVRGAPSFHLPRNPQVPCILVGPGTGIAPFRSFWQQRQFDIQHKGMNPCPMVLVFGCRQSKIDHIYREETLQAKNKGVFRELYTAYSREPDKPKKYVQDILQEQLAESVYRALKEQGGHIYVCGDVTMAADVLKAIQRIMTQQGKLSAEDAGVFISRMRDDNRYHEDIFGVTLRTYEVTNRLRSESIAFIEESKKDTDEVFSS
Nitric oxide sythases; iNOS & nNOS (Homo sapiens), sequence (P35228 whole entry, looked up): as the sequence (P35228 whole entry) above
Nitric oxide synthase 1, sequence (P29475 whole entry): as the sequence (P29475 whole entry, looked up) above

For the molecule `CC(=N)NCc1cccc(CN)c1` [1400W], in series [1], the Papp at 17 h, 200 µM was 3.18 ×10⁻⁶ cm/s.
Turning to `O=C(/C=C/c1ccccc1Cl)N[C@@H](Cc1ccc(F)cc1)C(=O)O`, the Ratio IC50 in the series filed under Homo sapiens came to 180; in series [2] it was 153. The half-maximal inhibitory concentration (IC50) came out at 126 µM at Nitric oxide synthase 1, 0.82 µM in series [3] and 147 µM on Nitric oxide synthase 3. Besides, in the series with BV-2, the outcome was Active.
For the molecule `COc1cc(/C=C/C(=O)N[C@H](Cc2ccc(O)cc2)C(=O)O)ccc1O`, the results for the Ratio IC50 (in the series listed under Homo sapiens; in [2]) were 52 and 45, respectively. Further, the AUC(0-inf) in series [4] is 3450 ng·h/mL; in series [9], 567 ng·h/mL. The values for the peak concentration (Cmax) in series [5] and in [7] were 40.2 ng/mL and 1000 ng/mL, respectively. For the same molecule, the half-life was 0.9 h in series [6] and 1.2 h in series [8]. Also, the IC50 on Nitric oxide synthase 1 was 40.3 µM; in series [3] it was 0.892 µM; at Nitric oxide synthase 3, 46.6 µM. The Papp at 17 h, 200 µM in [1] turned out to be 1.23 ×10⁻⁶ cm/s.
With `O=C(/C=C/c1ccc(Cl)c(Cl)c1)N[C@@H](Cc1ccc(F)cc1)C(=O)O`, the Ratio IC50 in the series filed under Homo sapiens is 165; in [2], 149. For the same molecule, the 50% inhibitory concentration (IC50) at Nitric oxide synthase 1 was 149 µM; in [3], 0.993 µM; on Nitric oxide synthase 3, 164 µM. Also, the outcome in the series on BV-2 was Active.
Regarding `CC(C)C[C@H](NC(=O)/C=C/c1ccc(Cl)c(Cl)c1)C(=O)O`, the Ratio IC50 (in the series listed under Homo sapiens; in [2]) was 39 throughout. In addition, the IC50 stood at 29.6 µM on Nitric oxide synthase 1, 0.765 µM in series [3] and 29.7 µM at Nitric oxide synthase 3. Besides, the outcome with BV-2 was Active.
